Laboratory results as given in ChEMBL document CHEMBL1153732, “Lamiridosins, hepatitis C virus entry inhibitors from Lamium album” (J Nat Prod, 2009).
Values after ≈ are worked out from the molar mass of the structure shown. Active and inactive are the calls of the source. The rule behind the calls is not given here.

Test system: Vesicular stomatitis virus
Test: Antiviral activity against VSV with Vpr-deficient HIV vector assessed as inhibition of VSVG pseudo-particle entry in human Huh7 cells at 100 ug/ml preincubated for 20 mins measured after 72 hrs by luciferase reporter gene assay
Type: functional, organism-based
Conditions: Huh-7
Summary of the method: (§1)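 HCV E1E2 or VSVG pseudoviruses were made by cotransfecting 293T cells with the envelope plasmid and pNL4-3-Luc-R-E-, then harvested at 48 h and filtered. Each pseudovirus was preincubated 20 min at rt with 100 µg/mL sample or DMSO, then put on Huh7 cells for 6 h before the medium was replaced. Luciferase was read at 72 h as % of no-drug control. Duplicates, ≥3 experiments.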

Q: With `COC(=O)C1=COC(O)[C@H]2[C@@H]1[C@H](O)[C@H](O)C2(C)O` (mixture of isomers) as the molecule, how does the Activity read?
A: Its Activity is “inactive”.

Test system: Hepatitis C virus
Test: Antiviral activity against HCV expressing E1E2 glycoprotein with Vpr-deficient HIV vector assessed as inhibition of viral entry in human Huh7 cells at 20 ug/ml after 72 hrs by luciferase reporter gene assay in presence of beta-glucosidase enzyme for 0.5 hrs
Type: functional, Hepacivirus hominis
Conditions: Huh-7
Summary of the method: (§2)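 Iridoid glucosides were hydrolysed with β-glucosidase for 0.5 h or 4 h before testing at 20 µg/mL. Hydrolysates were mixed at rt with HCVpp and incubated with Huh7 cells for 6 h, then the medium was changed. Luciferase was read at 72 h postinfection as % inhibition. Duplicates, ≥3 experiments.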

Q: For `C[C@@H]1[C@H]2[C@H](O[C@@H]3O[C@H](CO)[C@@H](O)[C@H](O)[C@H]3O)OC=C(C(=O)O)[C@H]2C[C@@H]1O` [LOGANIC ACID], which inhibition at 20 µg/mL is on record?
A: Its inhibition at 20 µg/mL is 39.4%.

Q: For `C[C@]1(OC(=O)/C=C/c2ccccc2)C[C@@H](O)[C@]2(O)C=CO[C@@H](O[C@@H]3O[C@H](CO)[C@@H](O)[C@H](O)[C@H]3O)[C@@H]21` [HARPAGOSIDE], which inhibition at 20 µg/mL is on record?
A: The inhibition at 20 µg/mL was -41.7%.

Q: With `C[C@H]1[C@H]2[C@H](O[C@@H]3O[C@H](CO)[C@@H](O)[C@H](O)[C@H]3O)OC=C(C(=O)O)[C@H]2C[C@@H]1O` as the molecule, how does the inhibition at 20 µg/mL read?
A: The inhibition at 20 µg/mL was -21.6%.

Q: For `COC(=O)C1=CO[C@@H](O[C@@H]2O[C@H](CO)[C@@H](O)[C@H](O)[C@H]2O)[C@@H]2C(CO)=CC[C@H]12` [GENIPOSIDE], which inhibition at 20 µg/mL is on record?
A: Its inhibition at 20 µg/mL is 9.8%.

Q: For `COC(=O)C1=CO[C@@H](O[C@@H]2O[C@H](CO)[C@@H](O)[C@H](O)[C@H]2O)[C@@H]2[C@H](C)[C@@H](O)C[C@H]12`, which inhibition at 20 µg/mL is on record?
A: Its inhibition at 20 µg/mL is -12.7%.

Q: Which inhibition at 20 µg/mL does the source give for `COc1cc(C(=O)O[C@H]2[C@@H]3C=CO[C@@H](O[C@@H]4O[C@H](CO)[C@@H](O)[C@H](O)[C@H]4O)[C@@H]3[C@@]3(CO)O[C@@H]23)ccc1O` [PICROSIDE II] here?
A: The inhibition at 20 µg/mL was 31.6%.

Q: Which inhibition at 20 µg/mL does the source give for `COC(=O)C1=CO[C@@H](O[C@@H]2O[C@H](CO)[C@@H](O)[C@H](O)[C@H]2O)[C@H]2[C@@H]1C=C[C@@]2(O)CO` [GARDENOSIDE] here?
A: The inhibition at 20 µg/mL was -3.4%.

Test system: Hepatitis C virus
Test: Antiviral activity against HCV expressing E1E2 glycoprotein with Vpr-deficient HIV vector assessed as inhibition of viral entry in human Huh7 cells at 20 ug/ml after 72 hrs by luciferase reporter gene assay in presence of beta-glucosidase enzyme for 4 hrs
Type: functional, Hepacivirus hominis
Conditions: Huh-7
Summary of the method: as §2

Q: For `C[C@@H]1[C@H]2[C@H](O[C@@H]3O[C@H](CO)[C@@H](O)[C@H](O)[C@H]3O)OC=C(C(=O)O)[C@H]2C[C@@H]1O` [LOGANIC ACID], which inhibition at 20 µg/mL is on record?
A: The inhibition at 20 µg/mL was 52.5%.

Q: With `C[C@]1(OC(=O)/C=C/c2ccccc2)C[C@@H](O)[C@]2(O)C=CO[C@@H](O[C@@H]3O[C@H](CO)[C@@H](O)[C@H](O)[C@H]3O)[C@@H]21` [HARPAGOSIDE] as the molecule, how does the inhibition at 20 µg/mL read?
A: Its inhibition at 20 µg/mL is 17.1%.

Q: With `C[C@H]1[C@H]2[C@H](O[C@@H]3O[C@H](CO)[C@@H](O)[C@H](O)[C@H]3O)OC=C(C(=O)O)[C@H]2C[C@@H]1O` as the molecule, how does the inhibition at 20 µg/mL read?
A: The inhibition at 20 µg/mL was 5.3%.

Q: For `COC(=O)C1=CO[C@@H](O[C@@H]2O[C@H](CO)[C@@H](O)[C@H](O)[C@H]2O)[C@@H]2C(CO)=CC[C@H]12` [GENIPOSIDE], which inhibition at 20 µg/mL is on record?
A: The inhibition at 20 µg/mL was 17.1%.

Q: With `COC(=O)C1=CO[C@@H](O[C@@H]2O[C@H](CO)[C@@H](O)[C@H](O)[C@H]2O)[C@@H]2[C@H](C)[C@@H](O)C[C@H]12` as the molecule, how does the inhibition at 20 µg/mL read?
A: Its inhibition at 20 µg/mL is 0.4%.

Q: With `COc1cc(C(=O)O[C@H]2[C@@H]3C=CO[C@@H](O[C@@H]4O[C@H](CO)[C@@H](O)[C@H](O)[C@H]4O)[C@@H]3[C@@]3(CO)O[C@@H]23)ccc1O` [PICROSIDE II] as the molecule, how does the inhibition at 20 µg/mL read?
A: The inhibition at 20 µg/mL was 59.4%.

Q: With `COC(=O)C1=CO[C@@H](O[C@@H]2O[C@H](CO)[C@@H](O)[C@H](O)[C@H]2O)[C@H]2[C@@H]1C=C[C@@]2(O)CO` [GARDENOSIDE] as the molecule, how does the inhibition at 20 µg/mL read?
A: Its inhibition at 20 µg/mL is 21.1%.

Test system: not listed separately
Test: Cytotoxicity against human HepG2(2.2.15) cells at 50 ug/ml
Type: cell-based
Conditions: not given

Q: With `COC(=O)C1=COC(O)[C@H]2[C@@H]1[C@H](O)[C@H](O)C2(C)O` (mixture of isomers) as the molecule, how does the Activity read?
A: The Activity was “Non-toxic”.

Test system: Hepatitis C virus
Test: Antiviral activity against HCV expressing E1E2 glycoprotein with Vpr-deficient HIV vector assessed as inhibition of pseudoparticle entry in human Huh7 cells preincubated for 20 mins measured after 72 hrs by luciferase reporter gene assay
Type: functional, organism-based, Hepacivirus hominis
Conditions: Huh-7
Summary of the method: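 HCV E1E2/HIV-luciferase pseudovirus was preincubated 20 min at rt with a range of concentrations in µg/mL and incubated with Huh7 cells (8 × 10^4 per well, seeded the day before) for 6 h, then the medium was replaced. Luciferase was measured at 72 h and expressed as % of no-drug control. IC50 came from the concentration-response. Duplicates, ≥3 repeats.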

Q: Which IC50 does the source give for `COC(=O)C1=COC(O)[C@H]2[C@@H]1[C@H](O)[C@H](O)C2(C)O` (mixture of isomers) here?
A: Its IC50 is 2310 nM.

Test system: Hepatitis C virus
Test: Antiviral activity against HCV expressing E1E2 glycoprotein with Vpr-deficient HIV vector assessed as inhibition of pseudoparticle entry in human Huh7 cells at 100 ug/ml preincubated for 20 mins measured after 72 hrs by luciferase reporter gene assay
Type: functional, Hepacivirus hominis
Conditions: Huh-7
Summary of the method: as §1

Q: For `COC(=O)C1=COC(O)[C@H]2[C@@H]1[C@H](O)[C@H](O)C2(C)O` (mixture of isomers), which inhibition at 100 µg/mL is on record?
A: The inhibition at 100 µg/mL was 50%.

Test system: Hepatitis C virus
Test: Antiviral activity against HCV expressing E1E2 glycoprotein with Vpr-deficient HIV vector assessed as inhibition of viral entry in human Huh7 cells at 20 ug/ml measured after 72 hrs by luciferase reporter gene assay
Type: functional, organism-based
Conditions: Hepacivirus hominis, Huh-7
Summary of the method: (§3)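 HCVpp (E1E2 with HIV luciferase vector, made in 293T) was mixed at room temperature with 20 µg/mL compound and added to Huh7 cells for 6 h, then replaced by growth medium. Cells were lysed at 72 h postinfection and luciferase read as % inhibition. Samples in duplicate, experiments repeated at least three times.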

Q: For `C[C@@H]1[C@H]2[C@H](O[C@@H]3O[C@H](CO)[C@@H](O)[C@H](O)[C@H]3O)OC=C(C(=O)O)[C@H]2C[C@@H]1O` [LOGANIC ACID], which Activity is on record?
A: The Activity was “inactive”.

Q: Which Activity does the source give for `C[C@]1(OC(=O)/C=C/c2ccccc2)C[C@@H](O)[C@]2(O)C=CO[C@@H](O[C@@H]3O[C@H](CO)[C@@H](O)[C@H](O)[C@H]3O)[C@@H]21` [HARPAGOSIDE] here?
A: The Activity was “inactive”.

Q: With `C[C@H]1[C@H]2[C@H](O[C@@H]3O[C@H](CO)[C@@H](O)[C@H](O)[C@H]3O)OC=C(C(=O)O)[C@H]2C[C@@H]1O` as the molecule, how does the Activity read?
A: The Activity was “inactive”.

Q: For `COC(=O)C1=COC(O)[C@H]2[C@@H]1[C@H](O)[C@H](O)C2(C)O` (mixture of isomers), which Activity is on record?
A: The Activity was “inactive”.

Q: With `COC(=O)C1=CO[C@@H](O[C@@H]2O[C@H](CO)[C@@H](O)[C@H](O)[C@H]2O)[C@@H]2C(CO)=CC[C@H]12` [GENIPOSIDE] as the molecule, how does the Activity read?
A: Its Activity is “inactive”.

Q: Which Activity does the source give for `COC(=O)C1=CO[C@@H](O[C@@H]2O[C@H](CO)[C@@H](O)[C@H](O)[C@H]2O)[C@@H]2[C@H](C)[C@@H](O)C[C@H]12` here?
A: The Activity was “inactive”.

Q: For `COc1cc(C(=O)O[C@H]2[C@@H]3C=CO[C@@H](O[C@@H]4O[C@H](CO)[C@@H](O)[C@H](O)[C@H]4O)[C@@H]3[C@@]3(CO)O[C@@H]23)ccc1O` [PICROSIDE II], which Activity is on record?
A: Its Activity is “inactive”.

Q: With `COC(=O)C1=CO[C@@H](O[C@@H]2O[C@H](CO)[C@@H](O)[C@H](O)[C@H]2O)[C@H]2[C@@H]1C=C[C@@]2(O)CO` [GARDENOSIDE] as the molecule, how does the Activity read?
A: Its Activity is “inactive”.

Biological target: T1, CD81 antigen (Homo sapiens) (UniProt P60033)
T1 sequence (whole entry): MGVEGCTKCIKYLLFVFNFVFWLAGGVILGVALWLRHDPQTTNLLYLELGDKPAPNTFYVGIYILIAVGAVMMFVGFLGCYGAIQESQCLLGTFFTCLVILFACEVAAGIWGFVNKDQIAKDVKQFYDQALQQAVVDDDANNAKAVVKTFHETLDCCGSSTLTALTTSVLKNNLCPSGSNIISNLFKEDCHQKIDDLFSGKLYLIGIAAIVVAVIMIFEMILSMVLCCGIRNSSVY
Test: Inhibition of human recombinant GST-tagged CD81 protein assessed as HCV E1E2 binding after 1 hr by Western blot analysis
Conditions: not given
Summary of the method: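 Lysates of 293T cells expressing HCV E1E2 were taken 48 h post-transfection in 0.5% Triton X-100 buffer with protease inhibitor and clarified. They were rocked with 50 µg/mL compound or DMSO and 5 µg CD81-GST (large extracellular loop of human CD81) at 4 °C for 16 h. Glutathione beads were added for 1 h at 4 °C, then washed. Western blot for E2 and GST; GST alone served as control.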

Q: For `C[C@@H]1[C@H]2[C@H](O[C@@H]3O[C@H](CO)[C@@H](O)[C@H](O)[C@H]3O)OC=C(C(=O)O)[C@H]2C[C@@H]1O` [LOGANIC ACID], which Activity is on record?
A: The Activity was “inactive”.

Q: With `COC(=O)C1=COC(O)[C@H]2[C@@H]1[C@H](O)[C@H](O)C2(C)O` (mixture of isomers) as the molecule, how does the Activity read?
A: The Activity was “inactive”.

Test system: Hepatitis C virus
Test: Antiviral activity against HCV expressing E1E2 glycoprotein with Vpr-deficient HIV vector assessed as inhibition of viral entry in human Huh7 cells at 20 ug/ml after 72 hrs by luciferase reporter gene assay
Type: functional, Hepacivirus hominis
Conditions: Huh-7, 72 h
Summary of the method: as §3

Q: For `C[C@]1(OC(=O)/C=C/c2ccccc2)C[C@@H](O)[C@]2(O)C=CO[C@@H](O[C@@H]3O[C@H](CO)[C@@H](O)[C@H](O)[C@H]3O)[C@@H]21` [HARPAGOSIDE], which inhibition at 20 µg/mL is on record?
A: The inhibition at 20 µg/mL was 2.1%.

Q: Which inhibition at 20 µg/mL does the source give for `COC(=O)C1=CO[C@@H](O[C@@H]2O[C@H](CO)[C@@H](O)[C@H](O)[C@H]2O)[C@@H]2C(CO)=CC[C@H]12` [GENIPOSIDE] here?
A: Its inhibition at 20 µg/mL is 1.1%.

Test system: Hepatitis C virus
Test: Antiviral activity against HCV infected in human Huh7 cells assessed as inhibition of viral replication after 48 hrs by NS5A staining
Conditions: Huh-7, 48 h

Q: With `C[C@@H]1[C@H]2[C@H](O[C@@H]3O[C@H](CO)[C@@H](O)[C@H](O)[C@H]3O)OC=C(C(=O)O)[C@H]2C[C@@H]1O` [LOGANIC ACID] as the molecule, how does the IC50 read?
A: Its IC50 is 11 µg/mL (≈ 29.2 µM).

Q: For `COC(=O)C1=COC(O)[C@H]2[C@@H]1[C@H](O)[C@H](O)C2(C)O` (mixture of isomers), which IC50 is on record?
A: Its IC50 is 15 µg/mL.
